# Experimental data reported in ChEMBL document CHEMBL4396889, “From Inhibition to Degradation: Targeting the Antiapoptotic Protein Myeloid Cell Leukemia 1 (MCL1)” (J Med Chem, 2019).
# Legend:
# OPM-2 [1] = test: Induction of apoptosis in wild type human OPM2 cells assessed as cleaved caspase-3 at 500 nM after 24 hrs in presence of 1% FBS by immunoblot analysis (reference value: 80%); format: functional
# [2] = target: T1, Induced myeloid leukemia cell differentiation protein Mcl-1 (Homo sapiens, UniProt Q07820); test: Induction of MCL1 long isoform degradation in CRBN-/- human OPM2 cells assessed as protein abundance at 300 nM pre-incubated for 72 hrs followed by cycloheximide addition and measured after 120 mins by immunoblot analysis (reference value: 37%); format: cell-based
# Outline: (§1)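 Cycloheximide chase: cells were treated for 72 h with DMSO or degrader, with cycloheximide added for the final 30, 60 or 120 min. OPM2 and MM1.S cells were used, and wild-type OPM2 was compared with OPM2 CRBN-/- at 60 and 120 min. MCL1 was detected by immunoblot.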
# [3] = target: T2, Protein cereblon/Induced myeloid leukemia cell differentiation protein Mcl-1 (Homo sapiens) (UniProt Q07820+Q96SW2); test: Protac activity at Cereblon/MCL1 short isoform in human OPM2 cells assessed as MCL1 short isoform level at 300 nM pre-incubated for 72 hrs followed by cycloheximide addition and measured after 60 mins by immunoblot analysis (reference value: 49%); format: cell-based
# Outline: (§2)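 OPM2 or MM1.S cells were treated for 72 h with compound or DMSO. Cycloheximide was added for the final 30, 60 or 120 min. MCL1 was read by immunoblot and compared with DMSO-treated cells as a normal-turnover reference.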
# [4] = target: T2, Protein cereblon/Induced myeloid leukemia cell differentiation protein Mcl-1 (Homo sapiens); test: Protac activity at Cereblon/MCL1 short isoform in wild type human OPM2 cells assessed as MCL1 short isoform level at 300 nM pre-incubated for 72 hrs followed by cycloheximide addition and measured after 120 mins by immunoblot analysis (reference value: 14%); format: cell-based
# Outline: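 OPM2 wild-type and OPM2 CRBN-/- cells were treated for 72 h with compound or DMSO, with cycloheximide present for the final 60 or 120 min. MCL1 was detected by immunoblot.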
# [5] = target: T2, Protein cereblon/Induced myeloid leukemia cell differentiation protein Mcl-1 (Homo sapiens); test: Protac activity at Cereblon/MCL1 long isoform in human OPM2 cells assessed as MCL1 long isoform level at 300 nM pre-incubated for 72 hrs followed by cycloheximide addition and measured after 120 mins by immunoblot analysis (reference value: 58%); format: cell-based; outline: as §1
# [6] = target: T2, Protein cereblon/Induced myeloid leukemia cell differentiation protein Mcl-1 (Homo sapiens); test: Protac activity at Cereblon/MCL1 short isoform in wild type human OPM2 cells assessed as MCL1 short isoform abundance at 50 nM after 48 hrs by immunoblot analysis relative to control; format: cell-based
# Outline: (§3)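 OPM2 wild-type cells, run alongside the CRBN-/- line, were treated for 48 h with compound or DMSO. The MCL1 long and short isoforms were then measured by immunoblot against the DMSO control.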
# [7] = target: T2, Protein cereblon/Induced myeloid leukemia cell differentiation protein Mcl-1 (Homo sapiens); test: Protac activity at Cereblon/MCL1 short isoform in human OPM2 cells assessed as MCL1 short isoform abundance at 250 nM after 24 hrs by immunoblot analysis relative to control; format: cell-based
# [8] = target: T1, Induced myeloid leukemia cell differentiation protein Mcl-1; test: Induction of MCL1 short isoform degradation in CRBN-/- human OPM2 cells assessed as protein abundance at 300 nM pre-incubated for 72 hrs followed by cycloheximide addition and measured after 60 mins by immunoblot analysis (reference value: 57%); format: cell-based; outline: as §1
# [9] = target: T1, Induced myeloid leukemia cell differentiation protein Mcl-1; test: Induction of MCL1 long isoform degradation in CRBN-/- human OPM2 cells assessed as protein abundance at 250 nM after 48 hrs by immunoblot analysis relative to control; format: cell-based
# Outline: (§4)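 OPM2 multiple myeloma cells, wild type or CRBN-knockout, were treated for 48 h with degrader or DMSO vehicle. MCL1 long and short isoforms were detected by immunoblot and levels compared with DMSO controls.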
# [10] = target: T1, Induced myeloid leukemia cell differentiation protein Mcl-1; test: Induction of MCL1 short isoform degradation in CRBN-/- human OPM2 cells assessed as protein abundance at 250 nM after 48 hrs by immunoblot analysis relative to control; format: cell-based; outline: as §4
# [11] = target: T2, Protein cereblon/Induced myeloid leukemia cell differentiation protein Mcl-1 (Homo sapiens); test: Protac activity at Cereblon/MCL1 long isoform in wild type human OPM2 cells at 500 nM after 48 hrs by immunoblot analysis relative to control; format: cell-based; outline: as §4
# OPM-2 [12] = test: Cytotoxicity against CRBN-/- human OPM2 cells assessed as reduction in cell viability at 50 to 10000 nM after 48 hrs by CellTiter-96 Cell Viability Assay; format: cell-based; conditions: opm-2, 48 h, 10 µM
# [13] = target: T2, Protein cereblon/Induced myeloid leukemia cell differentiation protein Mcl-1 (Homo sapiens); test: Protac activity at Cereblon/MCL1 short isoform in wild type human OPM2 cells assessed as MCL1 short isoform abundance at 500 nM after 48 hrs by immunoblot analysis relative to control; format: cell-based; outline: as §3
# OPM-2 [14] = test: Induction of apoptosis in wild type human OPM2 cells assessed as cleaved caspase-3 at 50 nM after 24 hrs in presence of 1% FBS by immunoblot analysis (reference value: 95%); format: functional
# [15] = target: T2, Protein cereblon/Induced myeloid leukemia cell differentiation protein Mcl-1 (Homo sapiens); test: Protac activity at Cereblon/MCL1 short isoform in human OPM2 cells assessed as MCL1 short isoform level at 300 nM pre-incubated for 72 hrs followed by cycloheximide addition and measured after 120 mins by immunoblot analysis (reference value: 14%); format: cell-based; outline: as §2
# [16] = target: T1, Induced myeloid leukemia cell differentiation protein Mcl-1; test: Induction of MCL1 long isoform degradation in CRBN-/- human OPM2 cells assessed as protein abundance at 50 nM after 48 hrs by immunoblot analysis relative to control; format: cell-based; outline: as §4
# [17] = target: T2, Protein cereblon/Induced myeloid leukemia cell differentiation protein Mcl-1 (Homo sapiens); test: Protac activity at Cereblon/MCL1 short isoform in human MM1S cells assessed as MCL1 short isoform level at 300 nM pre-incubated for 72 hrs followed by cycloheximide addition and measured after 120 mins by immunoblot analysis (reference value: 80%); format: cell-based; outline: as §1
# [18] = target: T2, Protein cereblon/Induced myeloid leukemia cell differentiation protein Mcl-1 (Homo sapiens); test: Protac activity at Cereblon/MCL1 in human OPM2 cells assessed as protein abundance at 500 nM after 48 hrs by immunoblot analysis relative to control; format: cell-based; outline: as §4
# [19] = target: T2, Protein cereblon/Induced myeloid leukemia cell differentiation protein Mcl-1 (Homo sapiens); test: Protac activity at Cereblon/MCL1 long isoform in human OPM2 cells assessed as MCL1 long isoform level at 300 nM pre-incubated for 72 hrs followed by cycloheximide addition and measured after 30 mins by immunoblot analysis (reference value: 98%); format: cell-based; outline: as §1
# [20] = target: T2, Protein cereblon/Induced myeloid leukemia cell differentiation protein Mcl-1 (Homo sapiens); test: Protac activity at Cereblon/MCL1 short isoform in human OPM2 cells assessed as MCL1 short isoform abundance at 500 nM after 24 hrs by immunoblot analysis relative to control; format: cell-based
# [21] = target: T1, Induced myeloid leukemia cell differentiation protein Mcl-1; test: Binding affinity to His-tagged biotinylated human MCL1 by surface plasmon resonance method
# [22] = target: T2, Protein cereblon/Induced myeloid leukemia cell differentiation protein Mcl-1 (Homo sapiens); test: Protac activity at Cereblon/MCL1 short isoform in human MM1S cells assessed as MCL1 short isoform level at 300 nM pre-incubated for 72 hrs followed by cycloheximide addition and measured after 30 mins by immunoblot analysis (reference value: 100%); format: cell-based; outline: as §1
# OPM-2 [23] = test: Induction of apoptosis in wild type human OPM2 cells assessed as cleaved caspase-3 at 100 nM after 24 hrs in presence of 1% FBS by immunoblot analysis (reference value: 91%); format: functional
# [24] = target: T2, Protein cereblon/Induced myeloid leukemia cell differentiation protein Mcl-1 (Homo sapiens); test: Protac activity at Cereblon/MCL1 long isoform in human OPM2 cells assessed as MCL1 long isoform abundance at 250 nM after 24 hrs by immunoblot analysis relative to control; format: cell-based
# [25] = target: T1, Induced myeloid leukemia cell differentiation protein Mcl-1; test: Induction of MCL1 short isoform degradation in CRBN-/- human OPM2 cells assessed as protein abundance at 300 nM pre-incubated for 72 hrs followed by cycloheximide addition and measured after 120 mins by immunoblot analysis (reference value: 16%); format: cell-based; outline: as §1
# [26] = target: T2, Protein cereblon/Induced myeloid leukemia cell differentiation protein Mcl-1 (Homo sapiens); test: Protac activity at Cereblon/MCL1 long isoform in human MM1S cells assessed as MCL1 long isoform level at 300 nM pre-incubated for 72 hrs followed by cycloheximide addition and measured after 30 mins by immunoblot analysis (reference value: 96%); format: cell-based; outline: as §1
# [27] = Half-life in human liver microsome pre-incubated for 10 mins followed by addition of NADPH regenerating system after 5 to 60 mins by LC/MS/MS analysis; format: ADME; conditions: liver microsomes
# T2 sequence (Q07820 whole entry, looked up, canonical isoform): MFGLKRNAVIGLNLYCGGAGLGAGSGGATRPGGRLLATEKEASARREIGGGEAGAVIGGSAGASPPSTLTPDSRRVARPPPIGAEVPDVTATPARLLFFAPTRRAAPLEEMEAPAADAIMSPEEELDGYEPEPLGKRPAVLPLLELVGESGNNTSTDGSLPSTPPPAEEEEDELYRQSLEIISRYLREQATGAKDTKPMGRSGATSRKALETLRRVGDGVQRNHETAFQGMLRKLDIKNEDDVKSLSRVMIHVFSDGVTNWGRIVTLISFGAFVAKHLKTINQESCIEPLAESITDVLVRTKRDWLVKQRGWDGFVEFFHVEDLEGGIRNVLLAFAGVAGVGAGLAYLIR
# T2 sequence (Q96SW2 whole entry, looked up, canonical isoform): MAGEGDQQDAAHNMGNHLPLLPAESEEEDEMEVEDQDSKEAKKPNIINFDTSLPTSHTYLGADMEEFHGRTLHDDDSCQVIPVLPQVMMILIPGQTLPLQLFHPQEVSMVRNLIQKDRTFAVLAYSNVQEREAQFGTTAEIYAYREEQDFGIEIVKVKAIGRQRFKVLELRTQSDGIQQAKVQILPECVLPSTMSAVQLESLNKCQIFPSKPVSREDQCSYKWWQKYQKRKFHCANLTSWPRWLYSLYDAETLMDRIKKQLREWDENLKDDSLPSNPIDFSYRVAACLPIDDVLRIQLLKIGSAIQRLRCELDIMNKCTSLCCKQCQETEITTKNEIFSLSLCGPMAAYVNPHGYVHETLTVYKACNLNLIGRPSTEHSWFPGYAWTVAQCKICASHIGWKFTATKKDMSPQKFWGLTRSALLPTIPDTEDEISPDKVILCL
# T1 sequence (Q07820 whole entry, canonical isoform): as the sequence (Q07820 whole entry, looked up, canonical isoform) above
compound,measurement,setting,value
Cc1nn(C)c(COc2ccc(N3CCN(S(=O)(=O)N(C)C)CC3)cc2)c1-c1cccc2c(CCCOc3cccc4ccccc34)c(C(=O)O)n(CCN3CCN(C(=O)COc4cccc5c4C(=O)N(C4CCC(=O)NC4=O)C5=O)CC3)c12 (configuration not stated),Activity,OPM-2 [1],326%
same,Activity,[2],39%
same,Activity,[3],8%
same,Activity,[4],2%
same,Activity,[5],24%
same,Activity,[6],79%
same,Activity,[7],49%
same,Activity,[8],64%
same,Activity,[9],85%
same,Activity,[10],97%
same,Activity,[11],50%
same,Activity,OPM-2 [12],Toxic
same,Activity,[13],20%
same,Activity,OPM-2 [14],85%
same,Activity,[15],2%
same,Activity,[16],100%
same,Activity,[17],34%
same,Activity,[18],58%
same,Activity,[19],88%
same,Activity,[20],22%
same,Kd,[21],30 nM
same,Activity,[22],74%
same,Activity,OPM-2 [23],143%
same,Activity,[24],73%
same,Activity,[25],25%
same,Activity,[26],90%
same,half-life,[27],20.6 min
